# Assay results from ChEMBL document CHEMBL1154842, “Synthesis, radiolabeling, and biological evaluation of (R)- and (S)-2-amino-3-[(18)F]fluoro-2-methylpropanoic acid (FAMP) and (R)- and (S)-3-[(18)F]fluoro-2-methyl-2-N-(methylamino)propanoic acid (NMeFAMP) as potential PET radioligands for imaging brain tumors” (J Med Chem, 2010).
# How the values were obtained:
# Pancreas [1] = assay: Biodistribution in pancreas of Fischer 344 rat bearing rat 9L cells at 20 uCi, iv after 60 mins; format: ADME, organism-based; details: in vivo, 1 h
# How it was run: (§1)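 Male Fischer 344 rats (200–250 g) carrying intracranial 9L gliosarcoma (5×10^4 cells implanted stereotactically, 10–12 days growth), under ketamine:xylazine anaesthesia. About 20 μCi tracer in 0.5 mL sterile saline given via tail-vein catheter. Groups of 4–5 were killed by intracardiac KCl at 15 (NMeFAMP only), 30, 60 or 120 min. Tissues were weighed and gamma-counted, decay-corrected, and reported as %ID/g, mean ± SD.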
# [2] = rat, in vivo, iv, 1 h
# Kidney [3] = assay: Biodistribution in kidney of Fischer 344 rat bearing rat 9L cells at 20 uCi, iv after 30 mins; format: ADME, organism-based; details: in vivo, 0.5 h; how it was run: as §1
# Spleen [4] = assay: Biodistribution in spleen of Fischer 344 rat bearing rat 9L cells at 20 uCi, iv after 120 mins; format: ADME, organism-based; details: in vivo, 2 h; how it was run: as §1
# [5] = Biodistribution in testis of Fischer 344 rat bearing rat 9L cells at 20 uCi, iv after 120 mins; format: ADME, organism-based; details: in vivo, 2 h; how it was run: as §1
# Heart [6] = assay: Biodistribution in heart of Fischer 344 rat bearing rat 9L cells at 20 uCi, iv after 60 mins; format: ADME, organism-based; details: in vivo, 1 h; how it was run: as §1
# Heart [7] = assay: Biodistribution in heart of Fischer 344 rat bearing rat 9L cells at 20 uCi, iv after 30 mins; format: ADME, organism-based; details: in vivo, 0.5 h; how it was run: as §1
# Spleen [8] = assay: Biodistribution in spleen of Fischer 344 rat bearing rat 9L cells at 20 uCi, iv after 30 mins; format: ADME, organism-based; details: in vivo, 0.5 h; how it was run: as §1
# Muscle tissue [9] = assay: Biodistribution in muscle of Fischer 344 rat bearing rat 9L cells at 20 uCi, iv after 15 mins; format: ADME, organism-based; details: in vivo, 0.25 h; how it was run: as §1
# Lung [10] = assay: Biodistribution in lung of Fischer 344 rat bearing rat 9L cells at 20 uCi, iv after 120 mins; format: ADME, organism-based; details: in vivo, 2 h; how it was run: as §1
# Liver [11] = assay: Biodistribution in liver of Fischer 344 rat bearing rat 9L cells at 20 uCi, iv after 60 mins; format: ADME, organism-based; details: in vivo, 1 h; how it was run: as §1
# Blood [12] = assay: Biodistribution in blood of Fischer 344 rat bearing rat 9L cells at 20 uCi, iv after 15 mins; format: ADME, organism-based; details: in vivo, 0.25 h; how it was run: as §1
# [13] = Biodistribution in testis of Fischer 344 rat bearing rat 9L cells at 20 uCi, iv after 60 mins; format: ADME, organism-based; details: in vivo, 1 h; how it was run: as §1
# Pancreas [14] = assay: Biodistribution in pancreas of Fischer 344 rat bearing rat 9L cells at 20 uCi, iv after 30 mins; format: ADME, organism-based; details: in vivo, 0.5 h; how it was run: as §1
# Heart [15] = assay: Biodistribution in heart of Fischer 344 rat bearing rat 9L cells at 20 uCi, iv after 15 mins; format: ADME, organism-based; details: in vivo, 0.25 h; how it was run: as §1
# Lung [16] = assay: Biodistribution in lung of Fischer 344 rat bearing rat 9L cells at 20 uCi, iv after 60 mins; format: ADME, organism-based; details: in vivo, 1 h; how it was run: as §1
# [17] = Biodistribution in testis of Fischer 344 rat bearing rat 9L cells at 20 uCi, iv after 30 mins; format: ADME, organism-based; details: in vivo, 0.5 h; how it was run: as §1
# Muscle tissue [18] = assay: Biodistribution in muscle of Fischer 344 rat bearing rat 9L cells at 20 uCi, iv after 30 mins; format: ADME, organism-based; details: in vivo, 0.5 h; how it was run: as §1
# Brain [19] = assay: Biodistribution in brain of Fischer 344 rat bearing rat 9L cells at 20 uCi, iv after 30 mins; details: in vivo, 0.5 h
# Bone [20] = assay: Biodistribution in bone of Fischer 344 rat bearing rat 9L cells at 20 uCi, iv after 30 mins; format: ADME, organism-based, Bone element; details: in vivo, 0.5 h; how it was run: as §1
# Blood [21] = assay: Biodistribution in blood of Fischer 344 rat bearing rat 9L cells at 20 uCi, iv after 120 mins; format: ADME, organism-based; details: in vivo, 2 h; how it was run: as §1
# Lung [22] = assay: Biodistribution in lung of Fischer 344 rat bearing rat 9L cells at 20 uCi, iv after 30 mins; format: ADME, organism-based; details: in vivo, 0.5 h; how it was run: as §1
# Muscle tissue [23] = assay: Biodistribution in muscle of Fischer 344 rat bearing rat 9L cells at 20 uCi, iv after 60 mins; format: ADME, organism-based; details: in vivo, 1 h; how it was run: as §1
# [24] = Biodistribution in testis of Fischer 344 rat bearing rat 9L cells at 20 uCi, iv after 15 mins; format: ADME, organism-based; details: in vivo, 0.25 h; how it was run: as §1
# Blood [25] = assay: Biodistribution in blood of Fischer 344 rat bearing rat 9L cells at 20 uCi, iv after 60 mins; format: ADME, organism-based; details: in vivo, 1 h; how it was run: as §1
# [26] = Ratio of drug level from tumor to brain of Fischer 344 rat bearing rat 9L cells at 20 uCi, iv after 120 mins; format: ADME, organism-based; details: in vivo, 2 h
# Brain [27] = assay: Biodistribution in brain of Fischer 344 rat bearing rat 9L cells at 20 uCi, iv after 15 mins; details: in vivo
# Lung [28] = assay: Biodistribution in lung of Fischer 344 rat bearing rat 9L cells at 20 uCi, iv after 15 mins; format: ADME, organism-based; details: in vivo, 0.25 h; how it was run: as §1
# Pancreas [29] = assay: Biodistribution in pancreas of Fischer 344 rat bearing rat 9L cells at 20 uCi, iv after 120 mins; format: ADME, organism-based; details: in vivo, 2 h; how it was run: as §1
# Bone [30] = assay: Biodistribution in bone of Fischer 344 rat bearing rat 9L cells at 20 uCi, iv after 15 mins; format: ADME, organism-based, Bone element; details: in vivo, 0.25 h; how it was run: as §1
# Spleen [31] = assay: Biodistribution in spleen of Fischer 344 rat bearing rat 9L cells at 20 uCi, iv after 15 mins; format: ADME, organism-based; details: in vivo, 0.25 h; how it was run: as §1
# Liver [32] = assay: Biodistribution in liver of Fischer 344 rat bearing rat 9L cells at 20 uCi, iv after 30 mins; format: ADME, organism-based; details: in vivo, 0.5 h; how it was run: as §1
# [33] = Biodistribution in tumor of Fischer 344 rat bearing rat 9L cells at 20 uCi, iv after 30 mins; format: ADME, organism-based, Neoplasm; details: in vivo, 0.5 h; how it was run: as §1
# Brain [34] = assay: Biodistribution in brain of Fischer 344 rat bearing rat 9L cells at 20 uCi, iv after 15 mins; format: ADME, organism-based; details: in vivo, 0.25 h; how it was run: as §1
# Heart [35] = assay: Biodistribution in heart of Fischer 344 rat bearing rat 9L cells at 20 uCi, iv after 120 mins; format: ADME, organism-based; details: in vivo, 2 h; how it was run: as §1
# [36] = Ratio of drug level from tumor to brain of Fischer 344 rat bearing rat 9L cells at 20 uCi, iv after 60 mins; details: in vivo, 1 h
# Kidney [37] = assay: Biodistribution in kidney of Fischer 344 rat bearing rat 9L cells at 20 uCi, iv after 120 mins; format: ADME, organism-based; details: in vivo, 2 h; how it was run: as §1
# Muscle tissue [38] = assay: Biodistribution in muscle of Fischer 344 rat bearing rat 9L cells at 20 uCi, iv after 120 mins; format: ADME, organism-based; details: in vivo, 2 h; how it was run: as §1
# Liver [39] = assay: Biodistribution in liver of Fischer 344 rat bearing rat 9L cells at 20 uCi, iv after 120 mins; format: ADME, organism-based; details: in vivo, 2 h; how it was run: as §1
# Bone [40] = assay: Biodistribution in bone of Fischer 344 rat bearing rat 9L cells at 20 uCi, iv after 120 mins; format: ADME, organism-based, Bone element; details: in vivo, 2 h; how it was run: as §1
# Blood [41] = assay: Biodistribution in blood of Fischer 344 rat bearing rat 9L cells at 20 uCi, iv after 30 mins; format: ADME, organism-based; details: in vivo, 0.5 h; how it was run: as §1
# Kidney [42] = assay: Biodistribution in kidney of Fischer 344 rat bearing rat 9L cells at 20 uCi, iv after 60 mins; format: ADME, organism-based; details: in vivo, 1 h; how it was run: as §1
# Kidney [43] = assay: Biodistribution in kidney of Fischer 344 rat bearing rat 9L cells at 20 uCi, iv after 15 mins; format: ADME, organism-based; details: in vivo, 0.25 h; how it was run: as §1
# Spleen [44] = assay: Biodistribution in spleen of Fischer 344 rat bearing rat 9L cells at 20 uCi, iv after 60 mins; format: ADME, organism-based; details: in vivo, 1 h; how it was run: as §1
# Bone [45] = assay: Biodistribution in bone of Fischer 344 rat bearing rat 9L cells at 20 uCi, iv after 60 mins; format: ADME, organism-based, Bone element; details: in vivo, 1 h; how it was run: as §1
# Pancreas [46] = assay: Biodistribution in pancreas of Fischer 344 rat bearing rat 9L cells at 20 uCi, iv after 15 mins; format: ADME, organism-based; details: in vivo, 0.25 h; how it was run: as §1
# [47] = rat, in vivo, iv, 1 h; remark: listed apart in the source
# Brain [48] = assay: Biodistribution in brain of Fischer 344 rat bearing rat 9L cells at 20 uCi, iv after 30 mins; format: ADME, organism-based; details: in vivo, 0.5 h; how it was run: as §1
# Liver [49] = assay: Biodistribution in liver of Fischer 344 rat bearing rat 9L cells at 20 uCi, iv after 15 mins; format: ADME, organism-based; details: in vivo, 0.25 h; how it was run: as §1
smiles,measurement,setting,value
CN[C@@](C)(C[18F])C(=O)O.Cl,Drug uptake,Pancreas [1],3.41 % ID/g
same,Drug uptake,[2],2.64 % ID/g
same,Drug uptake,Kidney [3],8.91 % ID/g
same,Drug uptake,Spleen [4],0.62 % ID/g
same,Drug uptake,[5],0.16 % ID/g
same,Drug uptake,Heart [6],0.24 % ID/g
same,Drug uptake,Heart [7],0.23 % ID/g
same,Drug uptake,Spleen [8],0.63 % ID/g
same,Drug uptake,Muscle tissue [9],0.27 % ID/g
same,Drug uptake,Lung [10],0.25 % ID/g
same,Drug uptake,Liver [11],0.52 % ID/g
same,Drug uptake,Blood [12],0.41 % ID/g
same,Drug uptake,[13],0.15 % ID/g
same,Drug uptake,Pancreas [14],2.72 % ID/g
same,Drug uptake,Heart [15],0.55 % ID/g
same,Drug uptake,Lung [16],0.38 % ID/g
same,Drug uptake,[17],0.15 % ID/g
same,Drug uptake,Muscle tissue [18],0.23 % ID/g
same,Drug uptake,Brain [19],0.04 % ID/g
same,Drug uptake,Bone [20],0.48 % ID/g
same,Drug uptake,Blood [21],0.14 % ID/g
same,Drug uptake,Lung [22],0.36 % ID/g
same,Drug uptake,Muscle tissue [23],0.2 % ID/g
same,Drug uptake,[24],0.19 % ID/g
same,Drug uptake,Blood [25],0.24 % ID/g
same,Ratio,[26],115.4
same,Ratio,Brain [27],25
same,Drug uptake,Lung [28],0.79 % ID/g
same,Drug uptake,Pancreas [29],3.39 % ID/g
same,Drug uptake,Bone [30],0.51 % ID/g
same,Drug uptake,Spleen [31],0.57 % ID/g
same,Drug uptake,Liver [32],0.61 % ID/g
same,Ratio,[33],53.2
same,Drug uptake,Brain [34],0.06 % ID/g
same,Drug uptake,Heart [35],0.22 % ID/g
same,Ratio,[36],58.2
same,Drug uptake,Kidney [37],2.45 % ID/g
same,Drug uptake,Muscle tissue [38],0.22 % ID/g
same,Drug uptake,Liver [39],0.4 % ID/g
same,Drug uptake,Bone [40],0.44 % ID/g
same,Drug uptake,Blood [41],0.32 % ID/g
same,Drug uptake,Kidney [42],4.44 % ID/g
same,Drug uptake,Kidney [43],9.22 % ID/g
same,Drug uptake,Spleen [44],0.59 % ID/g
same,Drug uptake,Bone [45],0.51 % ID/g
same,Drug uptake,Pancreas [46],2.25 % ID/g
same,Drug uptake,[47],0.05 % ID/g
same,Drug uptake,Brain [48],0.04 % ID/g
same,Drug uptake,Liver [49],0.6 % ID/g
